From ChEMBL document CHEMBL4725241, “Discovery of BMS-986235/LAR-1219: A Potent Formyl Peptide Receptor 2 (FPR2) Selective Agonist for the Prevention of Heart Failure” (J Med Chem, 2020) come the findings set out here.

This series is described as follows: Oral bioavailability in BALB/cCrSlc mouse at 1 mg/kg by LC-MS/MS analysis. The series is classed as ADME, organism-based. The conditions noted are these: in vivo. A digest of the protocol:
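Oral bioavailability = (AUC0-inf,po/dose po)/(AUC0-inf,iv/dose iv) × 100. Oral dosing used a 0.5% MC suspension. IV dosing used a DMSO/PEG400/saline (5/47.5/47.5) solution, with CD1(ICR) mice for the iv arm. Plasma drug levels were measured by LC-MS/MS after methanol/acetonitrile extraction with internal standard.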

For `COc1cc(F)c([C@@H]2CNC(=O)[C@H]2NC(=O)Nc2ccccc2)c(F)c1` [BMS-986235], the bioavailability (commonly dose-corrected exposure relative to a reference, in per cent) was found to be 24%.
